Measurements reported in article PMC7495282 (British Journal of Clinical Pharmacology, 2020).
Like-named read-outs stand apart in the source and are kept apart here.

Experiments:
P‐glycoprotein (P‐gp) = conditions: in vitro; cited from earlier work
[1] = cited from earlier work
[2] = tested on: breast cancer resistance protein; conditions: in vitro; cited from earlier work
[3] = cited from earlier work; remark: listed apart in the source
[4] = Study 1 safety and tolerability; type: in vivo, healthy Japanese subjects; conditions: for Blood creatine phosphokinase increased, TEAE / Eosinophil count increased, TEAE / Rash, TEAE: n = 20
Procedure, shortened: (§1)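 Healthy Japanese males, 20–45 y. Safety was assessed from adverse events, laboratory tests, vital signs (BP, pulse rate, body temperature) and 12-lead ECG. Adverse events were coded by MedDRA/J (versions 19.0 and 19.1) System Organ Class and Preferred Term. Safety set was all consenting subjects given at least 1 dose of any study drug.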

[5] = esaxerenone 20 mg; ref unpublished data on file, Daiichi Sankyo Co., Ltd.; cited from earlier work
[6] = type: in vivo, healthy Japanese subjects
Procedure, shortened: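 Healthy Japanese males, 20–45 y. Oral 5 mg, fasted, Day 1. CYP3A inducer 600 mg orally once daily before breakfast for 9 days from Day 8; Day 13 dose given fasted 2 h after inducer. Plasma taken predose to 96 h (1700 g, 10 min, 4 °C; stored ≤−20 °C). Parent and metabolites M1, M4, M11 by SPE–LC–MS/MS. Noncompartmental analysis; GLSM ratios, 90% CI.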

CYP3A5 = conditions: human liver microsomes and human CYP expression system; cited from earlier work
[7] = tested on: mineralocorticoid receptor (MR); conditions: in vitro, cited from earlier work
[8] = Study 2 safety and tolerability; type: in vivo, healthy Japanese subjects
Procedure, shortened: as §1

[9] = cited from earlier work; remark: listed apart in the source
[10] = Study 1: single-dose esaxerenone pharmacokinetics alone and with itraconazole; type: in vivo, healthy Japanese subjects
Procedure, shortened: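 Healthy Japanese males, 20–45 y, BMI 18.5–<25 kg m−2. Oral 2.5 mg tablet with 200 mL water, fasted (≥10 h before, 4 h after), on Day 1. CYP3A inhibitor 200 mg twice on Day 8, then once daily Days 9–16. Day 13 co-dose given fasted. Plasma sampled predose to 96 h, extracted by SPE, assayed by LC–MS/MS. Noncompartmental PK; GLSM ratios with 90% CI.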

CYP3A4 = conditions: human liver microsomes and human CYP expression system; cited from earlier work
human MR = conditions: read-out: half-maximal inhibitory concentration for the transcriptional activity of human MR; in vitro; cited from earlier work
[11] = in the presence of ketoconazole; cited from earlier work
[12] = Study 1, esaxerenone 2.5 mg + itraconazole
[13] = Study 1, esaxerenone 2.5 mg alone
[14] = (esaxerenone + rifampicin)/(esaxerenone alone), 5 mg
[15] = coadministration with rifampicin vs esaxerenone alone
[16] = esaxerenone 5 mg + rifampicin, n = 11
[17] = esaxerenone 5 mg single oral dose + rifampicin 600 mg once daily, n = 11
[18] = esaxerenone 5 mg single oral dose, alone, n = 11
[19] = esaxerenone 5 mg, alone, n = 11
[20] = Study 2, esaxerenone 5 mg + rifampicin, n = 11
[21] = Study 2, esaxerenone 5 mg alone, n = 12
[22] = (esaxerenone + itraconazole)/(esaxerenone alone), 2.5 mg
[23] = esaxerenone 2.5 mg + itraconazole, n = 20
[24] = esaxerenone 2.5 mg single oral dose + itraconazole 200 mg, n = 20
[25] = esaxerenone 2.5 mg single oral dose, alone, n = 20
[26] = esaxerenone 2.5 mg, alone, n = 20

Cc1c(C(=O)Nc2ccc(S(C)(=O)=O)cc2)cn(CCO)c1-c1ccccc1C(F)(F)F [Esaxerenone]
substrate of P-glycoprotein (P‐glycoprotein (P‐gp)): substrate
tolerability ([1]; both dosages (2.5 and 5 mg d^−1)): well tolerated
clinical efficacy vs eplerenone 50 mg d^−1 ([1]; esaxerenone 2.5 mg d^−1, essential hypertension): noninferior
clinical efficacy of 5 mg d^−1 dosage vs 2.5 mg d^−1 dosage ([1]; essential hypertension): superior
substrate of breast cancer resistance protein [2]: substrate
absolute bioavailability [3]: approximately 90%
serious AEs ([4]; Study 1): No serious AEs
Blood creatine phosphokinase increased, TEAE [4, 12]: 0 number of subjects (%)
Eosinophil count increased, TEAE [4, 12]: 0 number of subjects (%)
Rash, TEAE [4, 12]: 0 number of subjects (%)
Blood creatine phosphokinase increased, TEAE [4, 13]: 1 (5.0) number of subjects (%)
Eosinophil count increased, TEAE [4, 13]: 0 number of subjects (%)
Rash, TEAE [4, 13]: 0 number of subjects (%)
subjects reporting TEAEs ([4]; Study 1, whole study): 1 subject
safety and tolerability (in words) ([4]; administered concomitantly with itraconazole): safe and well tolerated
mean plasma concentrations, Japanese vs Caucasian subjects [5]: similar
AUCinf GLSM ratio (90% CI) [6, 14]: 0.312 (0.297, 0.328)
Cmax GLSM ratio (90% CI) [6, 14]: 0.659 (0.599, 0.724)
decrease in esaxerenone Cmax [6, 15]: 34.1%
fold reduction of esaxerenone AUCinf [6, 15]: approximately 0.3 fold
AUCinf, GLSM [6, 16]: 350 ng·h/mL
Cmax, GLSM [6, 16]: 47.2 ng/mL
AUCinf, arithmetic mean (SD) [6, 17]: 351 (24.8) ng h mL^−1
CL/F, arithmetic mean (SD) [6, 17]: 14.3 (1.01) L h^−1
Cmax, arithmetic mean (SD) [6, 17]: 47.6 (6.22) ng mL^−1
t1/2, arithmetic mean (SD) [6, 17]: 8.63 (1.67) h
tmax, median (range) [6, 17]: 2.50 (1.00–4.00) h
AUCinf, arithmetic mean (SD) [6, 18]: 1130 (150) ng h mL^−1
CL/F, arithmetic mean (SD) [6, 18]: 4.50 (0.634) L h^−1
t1/2, arithmetic mean (SD) [6, 18]: 16.6 (2.38) h
tmax, median (range) [6, 18]: 2.50 (1.50–3.50) h
Cmax, arithmetic mean (SD) ([6]; esaxerenone 5 mg single oral dose, alone, n = 11, plasma): 72.4 (10.1) ng mL^−1
AUCinf, GLSM [6, 19]: 1121 ng·h/mL
Cmax, GLSM [6, 19]: 71.7 ng/mL
involvement of CYP3A5 in oxidative metabolism (CYP3A5): involved in the oxidative metabolism
MR affinity relative to eplerenone ([7]; fold greater than eplerenone): 4 fold
MR affinity relative to spironolactone ([7]; fold greater than spironolactone): 76 fold
serious AEs ([8]; Study 2): No serious AEs
Blood creatine phosphokinase increased, TEAE [8, 20]: 0 number of subjects (%)
Eosinophil count increased, TEAE [8, 20]: 1 (9.1) number of subjects (%)
Rash, TEAE [8, 20]: 0 number of subjects (%)
Blood creatine phosphokinase increased, TEAE [8, 21]: 0 number of subjects (%)
Eosinophil count increased, TEAE [8, 21]: 0 number of subjects (%)
Rash, TEAE [8, 21]: 1 (8.3) number of subjects (%)
subjects reporting TEAEs ([8]; Study 2, whole study): 2 subjects
safety and tolerability (in words) ([8]; administered concomitantly with rifampicin): safe and well tolerated
proportion of unchanged drug excreted in faeces ([9]; 14C-labelled esaxerenone): 18.7%
proportion of unchanged drug excreted in urine ([9]; 14C-labelled esaxerenone): 1.6%
overall excretion rate of oxidised metabolites ([9]; metabolite profiles in faeces and urine): about 30 % of the total dose
AUCinf GLSM ratio (90% CI) [10, 22]: 1.53 (1.45, 1.62)
Cmax GLSM ratio (90% CI) [10, 22]: 1.13 (1.05, 1.20)
AUCinf GLSM ratio (90% CI) ([10]; (esaxerenone + itraconazole)/(esaxerenone alone), 2.5 mg, listed as esaxerenone): 1.53 (1.45–1.62)
increase in esaxerenone Cmax ([10]; coadministration of itraconazole vs esaxerenone alone): 12.6%
AUCinf, GLSM [10, 23]: 976 ng·h/mL
Cmax, GLSM [10, 23]: 41.0 ng/mL
AUCinf, arithmetic mean (SD) [10, 24]: 996 (219) ng h mL^−1
CL/F, arithmetic mean (SD) [10, 24]: 2.61 (0.477) L h^−1
Cmax, arithmetic mean (SD) [10, 24]: 41.7 (8.46) ng mL^−1
t1/2, arithmetic mean (SD) [10, 24]: 25.9 (4.21) h
tmax, median (range) [10, 24]: 2.00 (1.00–4.00) h
AUCinf, arithmetic mean (SD) [10, 25]: 648 (121) ng h mL^−1
CL/F, arithmetic mean (SD) [10, 25]: 3.98 (0.696) L h^−1
t1/2, arithmetic mean (SD) [10, 25]: 20.7 (3.96) h
tmax, median (range) [10, 25]: 2.25 (1.50–4.00) h
Cmax, arithmetic mean (SD) ([10]; esaxerenone 2.5 mg single oral dose, alone, n = 20, plasma): 36.7 (5.36) ng mL^−1
AUCinf, GLSM [10, 26]: 637 ng·h/mL
Cmax, GLSM [10, 26]: 36.4 ng/mL
involvement of CYP3A4 in oxidative metabolism (CYP3A4): involved in the oxidative metabolism

COC(=O)[C@@H]1CC2=CC(=O)CC[C@]2(C)[C@@]23O[C@@H]2C[C@@]2(C)[C@@H](CC[C@@]24CCC(=O)O4)[C@H]13 [eplerenone]
increase in eplerenone exposure [11]: 5 fold
IC50 (human MR): 970 nM
